Test results: PMC4545688 (Pain, 2015)

Columns and labels:
[1] = tested on: GFP-transfected ACE-1 cells; assay: Prostate cancer cells in vitro growth assay, GFP-transfected ACE-1; format: cell-based, canine; conditions: for effect on cell growth (sensitivity): three day growth assay in vitro
Summary of the method: (§1)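 Cells were seeded at 3000 cells/well and allowed to adhere overnight at 37°C, 5% CO2. Test compound or staurosporine was prepared as an 8-point, 3-fold DMSO series from a 10 mM stock, giving a final 500-fold dilution of stocks, in triplicate. After 3 days, growth was measured by CellTiter-Glo luminescence, normalised to the DMSO signal (% control), and IC50 was fitted against concentration.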

parental ACE1 cells = assay: Prostate cancer cells in vitro growth assay, parental ACE1; format: cell-based, canine; conditions: for effect on cell growth (sensitivity): three day growth assay in vitro
Summary of the method: as §1

PC-3 = assay: Prostate cancer cell growth in vitro, PC-3; format: cell-based; conditions: data not shown
Rat formalin test = format: in vivo; conditions: 30 mg/kg PO two hours before subplantar formalin; vs vehicle; p<0.05
Summary of the method: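 SD rats received test compound at 30 mg/kg or vehicle (0.5% HPMC/1% Tween 80/2.5% DMSO) orally, 2 h before subplantar formalin (0.05 mL, 1%). Hind paw licking time was recorded at 5-minute intervals for 30 minutes, covering the acute and inflammatory phases. Data are the average of two independent experiments with six rats per group per trial.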

[2] = Radiographic assessment of tumor-induced bone remodeling; format: in vivo, mouse
Summary of the method: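 In the femoral ACE-1 tumor model, compound-formulated chow (average 30 mg/kg/day) or control chow was given ad libitum from day 14 to study end, n=8/group. Radiographs were taken from day 14 and then every 7 days. In blinded analysis, bone lying outside the normal femur diameter (defined from naïve/sham mice) was traced with a mm-calibrated free-form tool. Mean area was calculated per group.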

[3] = tested on: CD68+ macrophages and osteoclasts; assay: CD68+ cells in tumor-bearing bone sections; format: in vivo, mouse
Summary of the method: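 Mice received intramedullary femoral injection of GFP+ ACE-1 prostate cancer cells. From day 14 they were given test compound in chow (average 30 mg/kg/day) or control chow ad libitum, n=8/group. At day 65, 20 μm decalcified frozen bone sections were stained with rat anti-mouse CD68 (1:2,000), Cy3 secondary and DAPI. Two 400X confocal images were taken per section from three sections per animal, in GFP+ tumor areas. Blinded counts were made per μm3.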

[4] = Spontaneous guarding and flinching in prostate model of bone cancer; format: in vivo, mouse; conditions: 30 mg/kg/day in chow from day 14; days 56 and 63; vs vehicle; 2-min observation
[5] = tested on: Human osteoclast precursors; assay: Osteoclast differentiation assay; format: cell-based; conditions: six days with CSF-1 and RANKL, up to 10 μM
Summary of the method: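 Human osteoclast precursors were cultured at 37°C, 5% CO2, with CSF-1 (33 ng/mL), RANKL (66 ng/mL) and test compound (up to 10 μM) or 0.2% DMSO for 6 days. After a medium change, cells were incubated 1 more day. Supernatant acid phosphatase (TRAP5b) was read at 405 nm. Results are expressed as percent inhibition relative to vehicle with or without CSF-1, from six independent experiments.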

[6] = ref [4],[16],[19]; cited from earlier work
[7] = tested on: ACE-1 prostate cancer cells; assay: Radiographic number of cancer cell colonies and overall tumor burden; format: in vivo, mouse
Summary of the method: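 In the same chow-dosing femoral tumor model, radiographs of tumor-bearing femurs were analysed blind. Images were split into distal and proximal halves and enlarged. Each colony was numbered and traced, defined as a radio-translucent area bounded by radio-opaque woven bone. Colony number per region and total tumor area per femur were recorded, then averaged per treatment group.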

LNCaP = assay: Prostate cancer cell growth in vitro, LNCaP; format: cell-based; conditions: data not shown
[8] = sustained administration 30 mg/kg/day in chow
[9] = three day growth assay, CellTiter-Glo
[10] = 30 mg/kg/day in chow, distal and proximal ends of femur, vs vehicle, p<0.05

osteoclast differentiation (acid phosphatase activity, TRAP5b) [5]	Compound	effect on cell growth (sensitivity) [1]	effect on cell growth (sensitivity) (parental ACE1 cells)	effect on prostate cancer cell growth (PC-3)	hind paw licking time, acute phase (0–5 minutes) (Rat formalin test)	hind paw licking time, inflammatory phase (10–30 minutes) (Rat formalin test)	extra-periosteal bone formation (periosteal reaction area) ([2]; 30 mg/kg/day in chow from day 14, days 14–63, vs vehicle, p<0.05)	overall radio-opacity of tumor-bearing femur ([2]; 30 mg/kg/day in chow, vs prostate cancer + vehicle)	attenuation of tumor-induced bone remodeling [2, 8]	viability of cancer cells in tumor cell colony ([3]; GFP+ prostate cancer cells in bone sections, day 65)	number of CD68+ cells per tissue volume ([3]; day 65 post-tumor cell injection, chronic treatment, vs vehicle, p<0.05)	time spent guarding tumor-bearing limb [4]	crossing of the blood brain barrier [6]	concentration up to which no effect on cell growth (not sensitive) [1, 9] [µM]	number of cancer cell colonies [7, 10]	total tumor burden area [7, 10]	attenuation of disease progression [7, 8]	concentration up to which no effect on cell growth (not sensitive) (parental ACE1 cells; [9]) [µM]	effect on prostate cancer cell growth (LNCaP)
–	Cn1c(=O)n(-c2ccc(C(C)(C)C#N)cc2)c2c3cc(-c4cnc5ccccc5c4)ccc3ncc21 [BEZ-235, reference compound]	sensitive	sensitive	–	–	–	–	–	–	–	–	–	–	–	–	–	–	–	–
inhibited	FC(F)(F)c1ccc(CNc2ccc(Cc3c[nH]c4ncc(Cl)cc34)cn2)cn1 [PLX3397]	–	did not affect	did not affect	analgesic effects	analgesic effects	significantly reduced	increase	approximately 50%	little effect	significantly reduced	reduced	does cross the blood brain barrier	> 10	significantly reduced	significantly reduced	approximately 50%	> 10	did not affect
–	CN[C@@H]1C[C@H]2O[C@@](C)([C@@H]1OC)n1c3ccccc3c3c4c(c5c6ccccc6n2c5c31)C(=O)NC4 [staurosporine, reference compound]	sensitive	sensitive	–	–	–	–	–	–	–	–	–	–	–	–	–	–	–	–
